From PubChem
Yeast eIF2B: modulators of yeast eIF2B activity. S. cerevisiae eIF2B-epsilon R284H, GCN4-lacZ luminescence. AID 688. 0.91% of 27,000 active. inhibition, % at 25 µM (by protocol);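 active = mutant luminescence inhibited past about 50% while wild type luminescence and mutant growth stay under set limits, limit read from the data; inconclusive = mutant versus wild type luminescence inhibition gap past a set limit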
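material = yeast eIF2B-epsilon R284H mutant carrying GCN4–beta-galactosidase fusion | schedule = 16 h growth with compound at 30 °C, 90 min Beta-Glo step | measured by = luminescence and A595 | compound dosing = one concentration, 25 µM, 0.25% DMSO | read-out basis = % inhibition of reporter signal and growth versus controls | buffer or medium = YPD medium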
Yeast growth tox: Inhibitors of S. cerevisiae growth, toxicity; S. cerevisiae wild-type growth, A595 turbidity, 16 h; growth inhibition, % at 25 µM (by protocol); 0.3% of 30,000 active;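 active = mutant and wild-type yeast strains alike exhibit over 30% growth inhibition; inconclusive = a strain exceeds 50% while the second remains under 30%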;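 note: 0% = untreated cell controls and 100% = YPD media blanks without cells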
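System: S. cerevisiae wild-type or eIF2Bepsilon-R284H mutant strain; times: 16 h growth with compound, 30 °C; signal: absorbance at 595 nm (turbidity); measure: growth inhibition (%) versus cell controls and blanks; compound: 25 µM single dose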
* marks the source's active call; other numbers are inactive results; ? = inconclusive; · = no result shown. In the library only some 1% were active in any assay of this set; here they are far more common.

SMILES	Yeast eIF2B	Yeast growth tox
Nc1ccc2nc(-c3ccccc3)sc2c1	72*	20
CN1CCN(C2=Cc3ccccc3Sc3cc(F)c(Cl)cc32)CC1	98	99*
C=CCn1c(SCC(=O)Nc2sccc2C(N)=O)nc2ccccc2c1=O	19	-12
Cc1ccc(NC(=O)c2cc(-c3cccs3)on2)cc1	24	22
O=C(c1cccs1)N1CCCC1	5	0
O=S(=O)(NCCCO)c1ccc2c(c1)Cc1cc(S(=O)(=O)NCCCO)ccc1-2	22	-10
CCn1c(=O)c(C(=O)NCc2ccc(OC)c(OC)c2)c(O)c2ccccc21	14	8
COc1ccc2c(c1)CCc1c(C(=O)N3CC4(C)CC3CC(C)(C)C4)noc1-2 (stereo not drawn)	71*	-3
COCCCNC(=O)CCc1ccc(S(=O)(=O)Nc2ccc(C)cc2)cc1	·	10
O=C1CC(O)(C(F)(F)F)Oc2c1ccc1ccccc21 (stereo not drawn)	46	2
CN1C(=O)N(C)C2(c3ccccc3)NC(=O)NC12c1ccccc1 (stereo not drawn)	54*	3
COc1ccccc1NC(=O)N(Cc1ccco1)Cc1cc2cc(C)cc(C)c2[nH]c1=O	30	-1
CCOC(=O)c1nc2nc(C)c(Cl)c(=O)n2[nH]1	9	5
Cc1ccc(CO/N=C\Cc2snc(Sc3ncc(C(F)(F)F)cc3Cl)c2C#N)cc1	13	20
O=C(NCc1ccc2c(c1)OCO2)c1ccc2c(c1)OCCO2	29	12
O=C(Nc1ccc(Cl)cn1)c1ccccc1F	27	10
CN1C(=O)Cc2cc(S(=O)(=O)N3CCOCC3)ccc21	9	3
COC(=O)c1ccccc1NC(=O)CSc1nc(-c2ccco2)cc(C(F)(F)F)n1	66*	-5
CCC(=O)Nc1cccc(NC(C)=O)c1	·	5
COc1ccc(C2=NOC(CN3C(=O)c4ccccc4S3(=O)=O)C2)cc1 (stereo not drawn)	43	·
O=C(c1ccc2c(c1)OCO2)N1CCN(c2ccc(F)cc2)CC1	5	4
CN1CCN(c2nc(-c3ccccc3)cc(C(F)(F)F)n2)CC1	30	-12
COc1ccc(NC(=O)C(=O)NCCN2CCN(C(=O)c3cccs3)CC2)cc1	52*	-23
COC(=O)c1ccc(N/C(C)=C/C(=O)c2ccc(C)o2)cc1	7	-8
Cc1ccc(NS(=O)(=O)N(C)C)cc1	-12	-5
SMILES	Yeast eIF2B	Yeast growth tox
CCOC(=O)Cn1c(=O)c2c(nc3n2CCN3Cc2ccccc2)n(C)c1=O	53*	4
Cn1c(/C(C#N)=C(\O)CN2CCN(Cc3ccccc3)CC2)nc2ccccc21	64*	-15
CCC(C)COC(=O)c1ccc(C(=O)O)cc1 (stereo not drawn)	46	·
Cc1cc(NC(=O)COC(=O)C(Cc2ccccc2)NC(=O)c2ccco2)no1 (stereo not drawn)	20	13
CCc1nnc(NC(=O)CCC(=O)N2CCN(c3ccccn3)CC2)s1	-19	0
CCc1cc2c(=O)c(-c3nc4ccccc4n3C)c(COCC(=O)O)oc2cc1OC(=O)C(C)(C)C	27	6
O=C1CC(N2CCN(c3ccc(F)cc3)CC2)C(=O)N1Cc1cccs1 (stereo not drawn)	5	2
CN1CCc2nc(SCCOc3ccccc3)c(C#N)cc2C1	70*	16
COc1cc(OC)cc(-n2nc(C(=O)N3CC(C)CC(C)C3)c3ccccc3c2=O)c1 (stereo not drawn)	-18	-5
CCOc1ccc(-c2[nH]ncc2Oc2cccc(OC)c2)c(O)c1	-1	6
COC(=O)c1cc(O)c(OCc2ccccc2)c(O)c1	70*	-11
CCOC(=O)c1ccc(Nc2nc(C)cc(=O)[nH]2)cc1	18	15
O=C(c1c[nH]c2ccc(S(=O)(=O)N3CCOCC3)cc2c1=O)N1CCCC1	60*	1
CCN1CCN(Cc2cccc(Oc3ccccc3)c2)CC1	9	19
COC(=O)c1cn(CCOc2ccccc2OC)c2ccccc12	7	·
CCOC(=O)CC1=NC(=O)CS1	64*	3
CC(CC(=O)Nc1nc2ccccc2[nH]1)c1ccccc1 (stereo not drawn)	1	14
CC(C)(C)SCCNC(=O)c1ccc(Cl)c(S(=O)(=O)N2CCOCC2)c1	52*	0
CCOC(=O)CN(C(=O)Cn1nnc2ccccc21)C(C(=O)NCCOC)c1ccccc1C (stereo not drawn)	33	-12
CCOC(=O)CC(=O)CSc1nc(-c2cccnc2)cc(C)c1C#N	3	2
CC(=O)c1ccc(NC(=O)c2noc3c2CCCCC3)cc1	69*	-9
O=C(CCS(=O)CCC(=O)NCc1ccccc1)NCc1ccccc1	55*	-11
CN(c1ccccc1)c1nc(-n2ccnc2)nc(-n2ccnc2)n1	28	-2
